Results as given in ChEMBL document CHEMBL4014308, “Amphiphilic Tobramycin-Lysine Conjugates Sensitize Multidrug Resistant Gram-Negative Bacteria to Rifampicin and Minocycline” (J Med Chem, 2017).
Values after ≈ are worked out from the molar mass of the structure shown. Active and inactive are the calls of the source. No cut-off for these calls is given here.

Key:
Format in all cases: functional
Pseudomonas aeruginosa [1] = experiment: Antibacterial activity against multidrug/extremely drug-resistant/colistin-resistant Pseudomonas aeruginosa isolate 101243 after 18 hrs by microtiter dilution assay; details: isolate 101243, 18 h
Procedure, shortened: (§1)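 Broth microdilution following CLSI guidelines. An overnight culture was adjusted to 0.5 McFarland in saline, then diluted 1:50 in Mueller-Hinton broth. This inoculum was added in equal volume to 2-fold serial dilutions of agent in MHB and incubated 18 h at 37 °C. MIC was the lowest concentration with no visible growth.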

Staphylococcus aureus [2] = experiment: Antibacterial activity against Staphylococcus aureus ATCC 29213 after 18 hrs by microtiter dilution assay; details: ATCC 29213, 18 h; procedure, shortened: as §1
Pseudomonas aeruginosa [3] = experiment: Antibacterial activity against multidrug/extremely drug-resistant/colistin-susceptible Pseudomonas aeruginosa isolate P264-104354 after 18 hrs by microtiter dilution assay; details: isolate P264-104354, 18 h; procedure, shortened: as §1
Pseudomonas aeruginosa [4] = experiment: Antibacterial activity against multidrug/extremely drug-resistant/colistin-susceptible Pseudomonas aeruginosa isolate P259-96918 after 18 hrs by microtiter dilution assay; details: isolate P259-96918, 18 h; procedure, shortened: as §1
Enterococcus faecium = experiment: Antibacterial activity against Enterococcus faecium ATCC 27270 after 18 hrs by microtiter dilution assay; details: ATCC 27270, 18 h
Procedure, shortened: (§2)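 Broth microdilution per CLSI. Overnight culture adjusted to 0.5 McFarland in saline, diluted 1:50 in Mueller-Hinton broth, and added to an equal volume of 2-fold serial compound dilutions in MHB. Incubated 18 h at 37 °C. MIC taken as the lowest concentration with no visible growth.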

Escherichia coli [5] = experiment: Antibacterial activity against Escherichia coli ATCC 25922 after 18 hrs by microtiter dilution assay; details: ATCC 25922, 18 h; procedure, shortened: as §1
Pseudomonas aeruginosa [6] = experiment: Induction of cytoplasmic membrane depolarization in Pseudomonas aeruginosa PAO1 up to 1200 secs by diSC3-5 staining based fluorescence assay
Procedure, shortened: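 Mid-log PAO1 washed in 5 mM HEPES pH 7.4 with 20 mM glucose and resuspended to OD600 0.05. Cells were loaded with 0.2 mM EDTA and 0.4 µM diSC3-5 for 2 h at 37 °C in the dark, then equilibrated with 100 mM KCl for 30 min. Agent was added and fluorescence followed at 622/670 nm; agents tested at 32 µg/mL.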

Escherichia coli [7] = experiment: Antibacterial activity against gentamicin/tobramycin/ciprofloxacin-resistant Escherichia coli isolate CANWARD-2011 97615 harboring AAC3-2A after 18 hrs by microtiter dilution assay; details: isolate CANWARD-2011 97615, 18 h; procedure, shortened: as §1
Pseudomonas aeruginosa [8] = experiment: Antibacterial activity against multidrug/extremely drug-resistant/colistin-susceptible Pseudomonas aeruginosa isolate P262-101856 after 18 hrs by microtiter dilution assay; details: isolate P262-101856, 18 h; procedure, shortened: as §1
Pseudomonas aeruginosa [9] = experiment: Antibacterial activity against multidrug/extremely drug-resistant/colistin-susceptible Pseudomonas aeruginosa isolate 100036 after 18 hrs by microtiter dilution assay; details: isolate 100036, 18 h; procedure, shortened: as §1
Streptococcus pneumoniae = experiment: Antibacterial activity against Streptococcus pneumoniae ATCC 49619 after 18 hrs by microtiter dilution assay; details: ATCC 49619, 18 h; procedure, shortened: as §2
Klebsiella pneumoniae [10] = experiment: Antibacterial activity against Klebsiella pneumoniae ATCC 13883 after 18 hrs by microtiter dilution assay; details: ATCC 13883, 18 h; procedure, shortened: as §2
Enterococcus faecalis = experiment: Antibacterial activity against Enterococcus faecalis ATCC 29212 after 18 hrs by microtiter dilution assay; details: ATCC 29212, 18 h; procedure, shortened: as §2
Escherichia coli [11] = experiment: Antibacterial activity against amikacin-resistant Escherichia coli isolate CAN-ICU 63074 after 18 hrs by microtiter dilution assay; details: isolate CAN-ICU 63074, 18 h; procedure, shortened: as §1
Pseudomonas aeruginosa [12] = experiment: Antibacterial activity against multidrug/extremely drug-resistant/colistin-resistant Pseudomonas aeruginosa isolate 91433 after 18 hrs by microtiter dilution assay; details: isolate 91433, 18 h; procedure, shortened: as §1
[13] = system: Stenotrophomonas maltophilia; experiment: Antibacterial activity against Stenotrophomonas maltophilia isolate CAN-ICU 62584 after 18 hrs by microtiter dilution assay; details: isolate CAN-ICU 62584, 18 h; procedure, shortened: as §2
Pseudomonas aeruginosa [14] = experiment: Disruption of proton motive force in Pseudomonas aeruginosa PAO1 cytoplasmic membrane assessed as repression of bacterial swimming motility after 20 hrs
Procedure, shortened: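 Swim plates of 0.3% agar with tryptone 5 g/L and NaCl 2.5 g/L, agent mixed into the medium and plates dried 2 h. PAO1 at 1.0 McFarland in 0.85% saline was point-inoculated at the center, and plates incubated 20 h at 37 °C before swim diameter was imaged.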

Staphylococcus aureus [15] = experiment: Antibacterial activity against methicillin resistant Staphylococcus aureus ATCC 33592 after 18 hrs by microtiter dilution assay; details: ATCC 33592, 18 h; procedure, shortened: as §1
Pseudomonas aeruginosa [16] = experiment: Antibacterial activity against gentamicin/tobramycin-resistant Pseudomonas aeruginosa isolate CANWARD-2011 96846 after 18 hrs by microtiter dilution assay; details: isolate CANWARD-2011 96846, 18 h; procedure, shortened: as §1
Pseudomonas aeruginosa [17] = experiment: Antibacterial activity against multidrug/extremely drug-resistant/colistin-susceptible Pseudomonas aeruginosa isolate 101885 after 18 hrs by microtiter dilution assay; details: isolate 101885, 18 h; procedure, shortened: as §1
Pseudomonas aeruginosa [18] = experiment: Synergistic antibacterial activity against Pseudomonas aeruginosa PAO1 after 18 hrs in presence of rifampicin by checkerboard assay
Procedure, shortened: (§3)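 Checkerboard in MHB: antibiotic diluted along one axis and adjuvant along the other (10 × 7 matrix). Inoculum was a 1:50 dilution in MHB of a 0.5 McFarland saline suspension; incubated 18 h at 37 °C. Each FIC = concentration in the no-growth well divided by the MIC alone; FIC index = sum of both FICs. ≤0.5 synergy, 0.5–4 no interaction, ≥4 antagonism.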

Pseudomonas aeruginosa [19] = experiment: Induction of outer membrane permeabilization in Pseudomonas aeruginosa PAO1 at 32 ug/ml after 30 mins by CFDASE staining based fluorescence assay
Procedure, shortened: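 Log-phase PAO1 washed in PBS, brought to OD600 0.5 and loaded with 100 µM CFDASE for 30 min at 37 °C, then washed. Cells were exposed to agent for 30 min at 37 °C and supernatant fluorescence read at 488/520 nm. Untreated cells were subtracted; 1% Triton X-100 served as positive control.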

Pseudomonas aeruginosa [20] = experiment: Synergistic antibacterial activity against Pseudomonas aeruginosa PAO1 after 18 hrs in presence of minocycline by checkerboard assay; procedure, shortened: as §3
Pseudomonas aeruginosa [21] = experiment: Antibacterial activity against Pseudomonas aeruginosa ATCC 27853 after 18 hrs by microtiter dilution assay; details: ATCC 27853, 18 h; procedure, shortened: as §2
[22] = system: Staphylococcus epidermidis; experiment: Antibacterial activity against methicillin-susceptible Staphylococcus epidermidis isolate CANWARD-2008 81388 after 18 hrs by microtiter dilution assay; details: isolate CANWARD-2008 81388, 18 h; procedure, shortened: as §1
[23] = system: Staphylococcus epidermidis; experiment: Antibacterial activity against methicillin-resistant Staphylococcus epidermidis isolate CAN-ICU 61589 after 18 hrs by microtiter dilution assay; details: isolate CAN-ICU 61589, 18 h; procedure, shortened: as §1
Acinetobacter baumannii [24] = experiment: Antibacterial activity against Acinetobacter baumannii isolate CAN-ICU 63169 after 18 hrs by microtiter dilution assay; details: isolate CAN-ICU 63169, 18 h; procedure, shortened: as §2
Pseudomonas aeruginosa [25] = experiment: Antibacterial activity against gentamicin-resistant Pseudomonas aeruginosa isolate CAN-ICU 62308 after 18 hrs by microtiter dilution assay; details: isolate CAN-ICU 62308, 18 h; procedure, shortened: as §1
Pseudomonas aeruginosa [26] = experiment: Antibacterial activity against Pseudomonas aeruginosa PAO1 after 18 hrs by microtiter dilution assay; details: PAO1, 18 h; procedure, shortened: as §1
Escherichia coli [27] = experiment: Antibacterial activity against gentamicin-resistant Escherichia coli isolate CAN-ICU 61714 after 18 hrs by microtiter dilution assay; details: isolate CAN-ICU 61714, 18 h; procedure, shortened: as §1
Pseudomonas aeruginosa [28] = experiment: Antibacterial activity against Pseudomonas aeruginosa PAO1 assessed as ratio of MIC after 25 serial passages to MIC before 25 serial passages by microtiter dilution assay
Procedure, shortened: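 Sequential passaging of wild-type PAO1 with single drugs or drug combinations. MIC was tested in MHB for 18 h. Cells from the well at half the MIC were adjusted to 0.5 McFarland in saline, diluted 1:50 in fresh MHB and used for the next MIC test. This was repeated for 25 passages, and the fold change in MIC was plotted against passage number.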

Pseudomonas aeruginosa [29] = experiment: Bactericidal activity against Pseudomonas aeruginosa PAO1 at 0.125 times antibacterial MIC after 6 hrs
Acinetobacter baumannii [30] = experiment: Antibacterial activity against multidrug-resistant Acinetobacter baumannii 110193 after 18 hrs by microtiter dilution assay; details: Acinetobacter baumannii, 110193, 18 h; procedure, shortened: as §1
Pseudomonas aeruginosa [31] = experiment: Bactericidal activity against Pseudomonas aeruginosa PAO1 at 4 times antibacterial MIC after 6 hrs
Procedure, shortened: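 Time-kill with P. aeruginosa PAO1. A 0.5 McFarland suspension was diluted 1:50 in LB broth and exposed to agent in PBS (pH 7.2) at 1/2×, 1×, 2× or 4× MIC at 37 °C for 6 h. Samples at 0, 10, 30, 60, 90, 120, 240 and 360 min were serially diluted in PBS, plated on LB agar, and colonies counted after 20 h at 37 °C.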

Enterobacter cloacae = experiment: Antibacterial activity against multidrug-resistant Enterobacter cloacae 117029 after 18 hrs by microtiter dilution assay; details: Enterobacter cloacae, 117029, 18 h; procedure, shortened: as §1
Pseudomonas aeruginosa [32] = experiment: Antibacterial activity against multidrug/extremely drug-resistant/colistin-susceptible Pseudomonas aeruginosa isolate P262-101856 infected in Galleria mellonella assessed as mortality at 75 mg/kg after 24 hrs relative to control; details: isolate P262-101856, 24 h
Procedure, shortened: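 Galleria mellonella larvae (about 250 mg, used within 7 days; 15 per group) were injected with 10 µL of XDR P. aeruginosa P262 at 1.0×10^3 CFU/mL. At 2 h they received a single 10 µL injection: monotherapy at 75 mg/kg, or combinations at 12.5+12.5 to 75+75 mg/kg. PBS vehicle served as control. Survival was scored over 24 h at 37 °C.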

Acinetobacter baumannii [33] = experiment: Antibacterial activity against multidrug-resistant Acinetobacter baumannii AB030 after 18 hrs by microtiter dilution assay; details: AB030, 18 h; procedure, shortened: as §1
Acinetobacter baumannii [34] = experiment: Antibacterial activity against multidrug-resistant Acinetobacter baumannii AB027 after 18 hrs by microtiter dilution assay; details: AB027, 18 h; procedure, shortened: as §1
Klebsiella pneumoniae [35] = experiment: Antibacterial activity against multidrug-resistant Klebsiella pneumoniae 116381 after 18 hrs by microtiter dilution assay; details: Klebsiella pneumoniae, 116381, 18 h; procedure, shortened: as §1
Acinetobacter baumannii [36] = experiment: Antibacterial activity against multidrug-resistant Acinetobacter baumannii AB031 after 18 hrs by microtiter dilution assay; details: AB031, 18 h; procedure, shortened: as §1

CCCCCCCCCCCCN(Cc1c2ccccc2c(Cl)c2ccccc12)C(=O)[C@@H](N)CCCCN.O=C(O)C(F)(F)F.O=C(O)C(F)(F)F
MIC (Pseudomonas aeruginosa [1]): 64 µg/mL
MIC (Staphylococcus aureus [2]): 32 µg/mL
MIC (Pseudomonas aeruginosa [3]): 128 µg/mL
MIC (Pseudomonas aeruginosa [4]): 64 µg/mL
MIC (Enterococcus faecium): 8 µg/mL
MIC (Escherichia coli [5]): 64 µg/mL
Activity (Pseudomonas aeruginosa [6]): Dose-dependent effect
MIC (Escherichia coli [7]): 64 µg/mL
MIC (Pseudomonas aeruginosa [8]): 128 µg/mL
MIC (Pseudomonas aeruginosa [9]): 256 µg/mL
MIC (Streptococcus pneumoniae): 32 µg/mL
MIC (Klebsiella pneumoniae [10]): > 128 µg/mL
MIC (Enterococcus faecalis): 32 µg/mL
MIC (Escherichia coli [11]): 64 µg/mL
MIC (Pseudomonas aeruginosa [12]): 256 µg/mL
MIC [13]: > 128 µg/mL
Activity (Pseudomonas aeruginosa [14]): Dose-dependent effect
MIC (Staphylococcus aureus [15]): 64 µg/mL
MIC (Pseudomonas aeruginosa [16]): > 128 µg/mL
MIC (Pseudomonas aeruginosa [17]): 128 µg/mL
Activity (Pseudomonas aeruginosa [18]): inactive
Activity (Pseudomonas aeruginosa [19]): inactive
Activity (Pseudomonas aeruginosa [20]): inactive
MIC (Pseudomonas aeruginosa [21]): > 128 µg/mL
MIC [22]: 8 µg/mL
MIC [23]: 8 µg/mL
MIC (Acinetobacter baumannii [24]): 128 µg/mL
MIC (Pseudomonas aeruginosa [25]): 128 µg/mL
MIC (Pseudomonas aeruginosa [26]): 256 µg/mL
MIC (Escherichia coli [27]): 128 µg/mL

CN(C)c1ccc(O)c2c1C[C@H]1C[C@H]3[C@H](N(C)C)C(O)=C(C(N)=O)C(=O)[C@@]3(O)C(O)=C1C2=O [MINOCYCLINE]
Ratio (Pseudomonas aeruginosa [28]): 16
MIC (Pseudomonas aeruginosa [1]): 4 µg/mL (≈ 8.74 µM)
Activity (Pseudomonas aeruginosa [29]): inactive
MIC (Acinetobacter baumannii [30]): 2 µg/mL (≈ 4.37 µM)
Activity (Pseudomonas aeruginosa [31]): Active
MIC (Pseudomonas aeruginosa [3]): 64 µg/mL (≈ 140 µM)
MIC (Pseudomonas aeruginosa [4]): 32 µg/mL (≈ 69.9 µM)
MIC (Pseudomonas aeruginosa [8]): 256 µg/mL (≈ 560 µM)
MIC (Pseudomonas aeruginosa [9]): 32 µg/mL (≈ 69.9 µM)
MIC (Enterobacter cloacae): 128 µg/mL (≈ 280 µM)
MIC (Pseudomonas aeruginosa [12]): 64 µg/mL (≈ 140 µM)
mortality at 75 mg/kg (Pseudomonas aeruginosa [32]): 100%
MIC (Acinetobacter baumannii [33]): 4 µg/mL (≈ 8.74 µM)
MIC (Acinetobacter baumannii [34]): 1 µg/mL (≈ 2.19 µM)
MIC (Klebsiella pneumoniae [35]): 128 µg/mL (≈ 280 µM)
MIC (Pseudomonas aeruginosa [17]): 32 µg/mL (≈ 69.9 µM)
MIC (Pseudomonas aeruginosa [26]): 8 µg/mL (≈ 17.5 µM)
MIC (Acinetobacter baumannii [36]): 2 µg/mL (≈ 4.37 µM)
